The test system of experiment [1] is L1210. Nature of the experiment: The compound was evaluated for the inhibition of growth of L1210 cells in culture. In kind it is functional, cell-based. The conditions noted are these: Mus musculus. A digest of the protocol:
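L1210 cells grown in culture; growth inhibition reported as the ID50 in μM.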

The target of experiment [2] is T1, Dihydrofolate reductase (Mus musculus, UniProt P00375).
T1 sequence (P00375 whole entry): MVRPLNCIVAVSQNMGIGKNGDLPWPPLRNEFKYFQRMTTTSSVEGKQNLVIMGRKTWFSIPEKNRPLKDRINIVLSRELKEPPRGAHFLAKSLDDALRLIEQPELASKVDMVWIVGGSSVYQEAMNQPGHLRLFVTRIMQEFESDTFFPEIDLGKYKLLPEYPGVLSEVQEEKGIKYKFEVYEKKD
The experiment is described as follows: The compound was evaluated in vitro for inhibition of purified L1210 dihydrofolate reductase.

Experiment [3] addresses T2, Thymidylate synthase (Mus musculus, UniProt P07607). Nature of the experiment: In vitro inhibition of L1210 thymidylate synthase. A digest of the protocol: (§1)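 Thymidylate synthase purified from L1210 cells; IC50 determined, with CB3717 assayed as the reference control alongside each compound.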
Experiment [4] addresses T2, Thymidylate synthase. The experiment is described as follows: In vitro inhibition of L1210 thymidylate synthase with CB3717 as control. In outline:
as §1

T2 sequence (P07607 whole entry): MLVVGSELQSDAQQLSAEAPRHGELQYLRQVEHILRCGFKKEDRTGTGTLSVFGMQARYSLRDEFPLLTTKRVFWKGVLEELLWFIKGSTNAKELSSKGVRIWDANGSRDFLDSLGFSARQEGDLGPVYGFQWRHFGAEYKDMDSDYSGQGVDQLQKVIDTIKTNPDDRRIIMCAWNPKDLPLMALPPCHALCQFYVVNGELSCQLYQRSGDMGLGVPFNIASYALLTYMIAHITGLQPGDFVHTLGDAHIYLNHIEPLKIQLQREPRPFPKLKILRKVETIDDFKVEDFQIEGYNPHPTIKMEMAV

As a reminder, the IC50 is the point on the concentration scale where inhibition reaches its midpoint. Read a high IC50 as lower potency. In turn, `C#CCN(Cc1ccc2[nH]c(N)nc(=O)c2c1)c1ccc(C(=O)NC(CCC(=O)O)C(=O)O)cc1` (configuration not stated) came in with an IC50 in experiment [1] of 7 µM.

Consider `C#CCN(Cc1ccc2nc(N)nc(O)c2c1)c1ccc(C(=O)NC(CCC(=O)O)C(=O)O)c(C)c1` (configuration not stated), for which the IC50 in experiment [2] stood at 25 µM; in experiment [1], 24 µM; in experiment [3], 0.4 µM; in experiment [4], 0.019 µM.

As to `C#CCN(Cc1ccc2nc(N)nc(O)c2c1)c1ccc(C(=O)NC(CCC(=O)O)C(=O)O)cc1Cl` (configuration not stated), the IC50 stood at 3 µM in experiment [2], 72 µM in experiment [1], 5 µM in experiment [3] and 0.0144 µM in experiment [4].

In the case of `C#CCN(Cc1ccc2nc(N)nc(O)c2c1)c1c(Cl)cc(C(=O)NC(CCC(=O)O)C(=O)O)cc1Cl` (configuration not stated), the IC50 in experiment [2] was 3 µM; in experiment [1] it was 37 µM; in experiment [3] it was greater than 5 µM; in experiment [4], 0.0144 µM.

With `C#CCN(Cc1ccc2nc(N)nc(O)c2c1)c1ccc(C(=O)NC(CCC(=O)O)C(=O)O)c(Cl)c1` (configuration not stated), the 50% inhibitory concentration (IC50) in experiment [2] is 11 µM; in experiment [1], 12 µM; in experiment [3], 0.03 µM; in experiment [4], 0.014 µM.

These data come from ChEMBL document CHEMBL1123453, “Quinazoline antifolates inhibiting thymidylate synthase: benzoyl ring modifications” (J Med Chem, 1986).
